Test [1] deals with Malme-3M. The test can be described thus: Growth inhibition of human MALME-3M cells overexpressing calcium-binding protein S100B after 4 days by SYBR green assay. The format is functional, cell-based. The method, boiled down:
(§1)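 MALME-3M melanoma cells, stable hairpin-vector lines with scrambled control siRNA (high S100B) or S100B knockdown siRNA (clone #7), grown in IMDM with 20% FBS, neomycin omitted during assay. Seeded in 384-well plates and grown 24 h at 37 °C, 5% CO2. Compound added, DMSO in controls, then 4 days incubation. Lysed with 1.2% Igepal plus SYBR Green I (1:10,000) for 24 h. Fluorescence read at 485/520 nm as a DNA/cell-number measure, and IC50 derived.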

Test [2] is described as follows: Destabilization of rat/bovine S100B assessed as change in melting temperature by differential scanning calorimetry. The method, boiled down: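 DSC on S100B dialyzed into 5 mM HEPES pH 7.2, 15 mM NaCl, 10 mM CaCl2, 0.5 mM TCEP, at 40-50 µM per monomer. Compound prepared in dialysis buffer, 200 µM final. Buffer reference scans subtracted and data normalized to protein concentration. Apparent Tm taken from peak maxima, compared against ligand-free S100B.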

Test [3] relates to Malme-3M. The test is described as follows: Growth inhibition of human MALME-3M cells transfected with S100B siRNA after 4 days by SYBR green assay. The format is functional, cell-based. The method in brief: as §1
Test [4] can be described thus: Binding affinity to rat/bovine recombinant S100B expressed in Escherichia coli [HMS174(DE3)strain] by NMR spectroscopy.
Test [5] can be described thus: Binding affinity to rat/bovine recombinant S100B at weaker site expressed in Escherichia coli [HMS174(DE3)strain] by NMR spectroscopy.
A short description of test [6]: Binding affinity to rat/bovine recombinant S100B at tight site expressed in Escherichia coli [HMS174(DE3)strain] by NMR spectroscopy.
Where [7] appears, read: Homo sapiens, Malme-3M, 96 h, read-out: IC50.

As for `N=C(N)c1ccc(OCCCCCCCOc2ccc(C(=N)N)cc2)cc1` [HEPTAMIDINE], the IC50 (usually the point on the concentration scale where inhibition reaches its midpoint) came out at 4.2 µM with Malme-3M [1] (setting [7]) and 6.8 µM with Malme-3M [3] (setting [7]). In addition, the ΔTm (as a rule, the shift of the melting midpoint relative to a reference) in test [2] stood at 18.3 °C. Besides, the Kd (as a rule, the free concentration of one partner at which half of the binding sites on the other are occupied at equilibrium, for simple one-to-one binding) in test [4] (read-out: Kd) was determined as 6.9 µM.
Take `N=C(N)c1ccc(OCCCCCCOc2ccc(C(=N)N)cc2)cc1` [HEXAMIDINE]: the IC50 result in the test on Malme-3M [1] (malme-3m) and in the test with Malme-3M [3] (malme-3m) was “Not Active” in each case. Further, the Kd result in test [4] is listed as “Not Active”.
For the molecule `N=C(N)c1ccc(OCCCCCOc2ccc(C(=N)N)cc2)cc1` [PENTAMIDINE], the IC50 turned out to be 10.2 µM with Malme-3M [1] (setting [7]) and 12.2 µM with Malme-3M [3] (setting [7]). In addition, the ΔTm in test [2] worked out at 1 °C. Further, the figures for the Kd in test [5] and in test [6] were 40 µM and 130 nM, respectively.
